NSD2 HMT inh: blocks human histone methyltransferase NSD2; NSD2 peptide methylation, AlphaScreen, 120 min; inhibition, % at 12.5 µM; hit rate 0.54% among 310,000; AID 743445; in the data active = inhibition above about 50%
RAD52 anneal inh: RAD52 (human) annealing inhibition; AID 651710; P43351; recombinant RAD52 DNA annealing, FRET fluorescence; inhibition, % at 18.7 µM; hit rate 0.46% among 360,000;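 active = every replicate showing at least 50% inhibition; inconclusive = mean inhibition at least 50% but not in every replicate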
Glyco luc inh: blocks N-linked glycosylation in D54 reporter cells. D54 ERlucT glycosylation luciferase reporter, 24 h; percent of 100 nM tunicamycin response. reporter increase, % at 12.5 µM. hit rate 0.23% among 360,000;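 active = mean luciferase reporter signal, scaled so untreated is 0 and the glycosylation-blocking control 100, at or above a set limit in every replicate; inconclusive = mean reaches the limit but not every replicate does; inactive = mean below the limit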;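 also: luciferase carries N-glycosylation sites so blocking glycosylation raises the light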
AF4-AF9 inh: inhibitors of human MLL-AF4/AF9 interaction | P42568 | AlphaScreen, biotin-AF4 peptide binding to FLAG-AF9 | inhibition, % at 10 µM | hit rate 0.47% among 350,000;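 active = every replicate reaching a set inhibition limit, whatever the replicate mean, cut at about 25% in these data; inconclusive = mean inhibition reaches that limit but some replicates miss it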
Target sequence (P42568 whole entry, looked up): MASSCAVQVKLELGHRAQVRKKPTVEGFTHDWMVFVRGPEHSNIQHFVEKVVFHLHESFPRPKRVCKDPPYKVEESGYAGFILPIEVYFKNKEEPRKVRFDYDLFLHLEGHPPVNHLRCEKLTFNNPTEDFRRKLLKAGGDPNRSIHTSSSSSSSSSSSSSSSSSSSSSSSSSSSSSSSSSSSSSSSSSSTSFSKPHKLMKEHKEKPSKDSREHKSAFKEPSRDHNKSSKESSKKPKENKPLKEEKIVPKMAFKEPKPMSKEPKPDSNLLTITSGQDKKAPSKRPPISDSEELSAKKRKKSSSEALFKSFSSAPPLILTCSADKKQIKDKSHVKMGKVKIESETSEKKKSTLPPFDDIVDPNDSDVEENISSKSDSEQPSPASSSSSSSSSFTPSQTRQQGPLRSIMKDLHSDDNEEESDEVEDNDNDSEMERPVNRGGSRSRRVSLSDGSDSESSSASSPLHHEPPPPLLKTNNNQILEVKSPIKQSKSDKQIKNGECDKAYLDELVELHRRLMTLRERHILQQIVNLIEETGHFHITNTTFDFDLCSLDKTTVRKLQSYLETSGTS
FN deposit inh: fibronectin deposition inhibition | inhibition, % at 12.6 µM | AH1F fibroblasts, Alexa488-fibronectin deposition fluorescence, overnight | hit rate 0.086% among 350,000;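 active = mean inhibition across replicates of 30% or more, regardless of how many single replicates reach that level; inconclusive = mean under 30% yet at least half of replicates reach 30%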
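Material: AH1F fibroblast monolayer depositing Alexa488-labelled fibronectin into matrix | Input: 10000 AH1F cells/well | Medium: DMEM plus 2% serum, read in PBS | Reagent: Alexa488-fibronectin, 24 nM final in well | Compound dosing: One dose per compound, pinned | Schedule: 1 h adhesion, overnight exposure | Measured by: Fluorescence at 485 nm excitation, 525 nm emission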
RAD54 branch: RAD54 (human) branch migration inhibition | Q92698 | AID 602329 | hit rate 0.14% among 360,000 | inhibition, % at 10.4 µM | RAD54 Holliday junction branch migration, FAM/BHQ fluorescence;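 active = mean normalized replicate activity at least 40 and at least half of replicates scoring 40 or more; inconclusive = only one of the two criteria met; inactive = mean below 40 and under half of replicates reaching 40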;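 also: inhibitors cause a drop in the FAM fluorescence signal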
RAD52 DNA ctr: binds DNA, flagging false RAD52 inhibitor hits; shares compounds with RAD52 anneal inh; Salmon sperm DNA/acridine orange FP displacement, DNA binding; AC50, µM; hit rate 8% among 1,000; AID 652128;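 active = fitted half-maximal concentration for signal loss at or below twice the highest dose tested, in every separate run, actives reach about 64 µM in these data; inconclusive = runs disagree, or flat partial signal loss, or poor fit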
A number is an active result; i = inactive; ? = inconclusive; nt = no result shown. An excerpt weighted towards active compounds, which were near 1.2% of everything screened.

SMILES | NSD2 HMT inh | RAD52 anneal inh | Glyco luc inh | AF4-AF9 inh | FN deposit inh | RAD54 branch | RAD52 DNA ctr
C=CCNc1nc(N)c([N+](=O)[O-])c(Nc2ccccc2OC)n1 | i | i | i | i | i | i | nt
Cc1cccc2nc(-c3ccccc3)c(-c3ccc(CN4CCC(n5cc(-c6ccccc6)[nH]c5=O)CC4)cc3)nc12 | nt | 61.9 | nt | nt | i | nt | i
Cc1cccc2nc(-c3ccccc3)c(-c3ccc(CN4CCC(c5nc6ccccc6[nH]5)CC4)cc3)nc12 | nt | 59.9 | nt | nt | i | nt | i
COc1cccc2nc3c(C(=O)NCCN(C)C)cccc3cc12 | nt | 81.3 | 48.6 | i | i | nt | 33.8µM
O=C(C[C@H]1CC[C@@H]2[C@H](COC[C@H](O)CN2CCC(F)(F)F)O1)NCC1CCCCC1 | nt | nt | nt | nt | i | i | nt
COc1ccc(NC(=O)Nc2ccc3c(c2)C(=O)N([C@H](C)CO)C[C@H](C)[C@@H](CN(C)Cc2ccc(C(F)(F)F)cc2)OCCCC[C@H](C)O3)cc1 | nt | i | nt | i | i | i | nt
CN(C)c1ccc(/C=N/NC(=O)CNC(=O)c2ccncc2)cc1 | i | i | i | i | i | i | nt
CCCOc1cccc(C(=O)NC(=S)Nc2ccc(N3CCN(C)CC3)cc2)c1 | i | 66.1 | i | i | i | nt | i
CN(C)CCNC(=O)c1cccc2nc3c(ccc4ccccc43)nc12 | i | 95.1 | 56.3 | ? | i | nt | 13.5µM
CC(=O)Nc1cccc(-c2cc(N3CCN(CCO)CC3)n3nccc3n2)c1 | i | 56.7 | i | i | i | i | i
C#CCOCCOCCOCCNc1nc(N2CCN(C(=O)[C@H](CCCCN)n3cc([C@@H](N)C(C)CC)nn3)CC2)nc(N2CCN(C(=O)[C@H](Cc3ccc(O)cc3)n3cc([C@@H](N)CC(C)C)nn3)CC2)n1 (some centres undefined) | nt | 92.0 | i | 30.1 | i | i | i
Cc1cccc2nc3ccccc3cc12 | i | i | i | i | i | i | nt
Cc1ccc(S(=O)(=O)Nc2ccc3c(c2)CC(=O)N([C@H](C)CO)C[C@H](C)[C@H](CN(C)S(C)(=O)=O)O3)cc1 | nt | i | nt | i | i | i | nt
COc1cc2c(cc1O)CC[n+]1cc3c(OC)c(OC)ccc3cc1-2 | nt | 81.3 | i | i | i | 75.7 | i
CN1CCN(c2ccc(CNC[C@H]3O[C@@H](n4cnc5c(=O)[nH]c(N)nc54)[C@H](O)[C@@H]3O)c(F)c2)CC1 | nt | 81.6 | i | i | i | i | i
COc1ccc(-c2[nH]ncc2CN2CCCCCCC2)c(OC)c1 | i | 75.7 | i | i | nt | nt | i
COc1ccccc1NC(=O)N[C@H]1CC[C@H](CC(=O)NCc2ccc(Cl)c(Cl)c2)O[C@H]1CO | nt | i | nt | i | i | i | nt
COc1ccc(NC(=O)N2CCCCN3[C@H](CO)[C@H](c4ccc(C#Cc5ccccc5)cc4)[C@@H]3C2)cc1 | nt | i | nt | i | nt | i | nt

Bioassay records from PubChem BioAssay.
